From PubChem BioAssay
Active and inactive are the calls of the source.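 Rule for the calls, unless noted: active = a full or partial loss of lipid-probe fluorescence in the fish gall bladder, intestine or both, judged by eye; inactive = no fluorescence loss, or compound toxic to the fish.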

Columns and labels:
[1] = inhibitors of TNFa-induced NFkB p65 translocation, primary screen, imaging, HUVEC, MLSMR starter and 10KST1 sets (AID 438;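 active = inhibition above 20% together with a positive visual image hit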;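 note: compound added about 3h40 before a 20 min TNFalpha stimulation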;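 for inhibition: signal is the nuclear over cytoplasmic p65 intensity ratio per well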); details: HUVEC TNFa-induced p65 nuclear translocation; cell count: measured here: nuclei count (cytotoxicity indicator), at 2.08 µM; inhibition: at 2 µM, stronger effect = higher value, 0% TNFa-plus-vehicle, 100% no-TNFa wells
[2] = inhibitors of E-selectin induction by TNFa, primary screen, imaging, HUVEC, immunofluorescence, MLSMR starter and 10KST1 sets (AID 487;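 active = visually confirmed hit in the image check and inhibition above 20%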;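 for inhibition: signal is fraction of cell area covered by stained E-selectin grains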;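 for nuclei count: 100% = median nuclei count of all wells on the same plate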); details: HUVEC TNFalpha-induced E-selectin immunofluorescence imaging, at 2 µM; inhibition: stronger effect = higher value; nuclei count: measured here: cell number, toxicity
[3] = DUSP6 inhibitors restoring Erk phosphorylation by chemical complementation, primary imaging in DUSP6-transfected HeLa (AID 609;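 active = compounds giving at least 50% inhibition in the cell-based MKP-3 phosphatase rescue imaging test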;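 for inhibition: phospho-Erk level distribution per well compared with pooled transfected vehicle control wells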); details: HeLa MKP-3 transfected, phospho-Erk imaging KS statistic, at 10 µM, cells stimulated with TPA for 15 min
[4] = target: Dual specificity protein phosphatase 6 (Homo sapiens) (UniProt Q16828); assay: as above; details: HeLa MKP-3 transfected, phospho-Erk imaging KS statistic; at 10 µM; stronger effect = higher value; cells stimulated with TPA for 15 min
[5] = target: Voltage-gated potassium channel subunit beta-2 (Rattus norvegicus) (UniProt P62483); assay: KvBeta enzyme negative modulators, primary screen, biochemical, NADPH fluorescence (AID 622;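 active = fluorescence slope higher than the sample average by over 3 SD, cut at about -0.22 in these data, passing the limit was not always enough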;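 note: slope of raw intensity against log time taken from 70 to 1610 s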); details: recombinant KvBeta, 4-cyanobenzaldehyde reduction, at 10 µM, stronger effect = higher value
[6] = target: Voltage-gated potassium channel subunit beta-2 (Rattus norvegicus) (UniProt P62483); assay: KvBeta positive modulators, primary screen, biochemical, NADPH fluorescence (AID 623;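 active = NADPH fluorescence slope more negative than the mean of all samples by about 3 SD, 99.7% confidence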;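 note: fluorescence intensity change per second fitted from 20 to 320 s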); details: Recombinant KvBeta, NADPH fluorescence decrease slope, 10 min; at 10 µM; stronger effect = lower value
[7] = target: Muscarinic acetylcholine receptor M4 (Homo sapiens) (UniProt P08173); assay: compounds altering M4/GIRK thallium flux, either direction, primary screen, M4 allosteric agonist project, cell-based, HEK293 M4/GIRK, BTC-AM (AID 625;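 active = fluorescence slope after compound addition differing from the mean of all tested samples at 99.7% confidence, mostly higher but some lower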;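 note: thallium influx through GIRK channels coupled to M4 in HEK293 cells with BTC-AM dye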); details: at 10 µM, actives lie on both sides
In short: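 assay system = HEK293 cells with M4 receptor and GIRK channels | medium = pH 7.3 thallium assay buffer | doses = 10 µM final, single point | timing = cells overnight at 37 °C, BTC-AM loading 1 h, reads 2 min total | signal = BTC-AM fluorescence, 1 Hz kinetic reads | read-out = post-addition slope, 15–24 s, of baseline-normalized fluorescence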

[8] = inhibitors of larval lipid processing in zebrafish, primary screen, whole organism, PED6 fluorescence, gall bladder and intestine (AID 686); details: Zebrafish larvae PED6 lipid processing, fluorescence scoring; screened at 20 µM (by protocol);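 note: larvae 5 to 7 days old with five fish per well; signal comes from phospholipase A2 cleavage of quenched PED6 carried via bile; overnight exposure to compound and PED6 before scoring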
In short: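 Also added: quenched phospholipase substrate PED6, 100 nM final, ingested by larvae; System: zebrafish larvae, 5-7 d; Quantity: 5 larvae per well; Compound: 20 µM single dose; Schedule: overnight compound and PED6 incubation; Read-out: visual per-well fluorescence inhibition score; Measured by: By-eye fluorescence microscopy; Medium: E3.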

[9] = inhibitors of Chlamydomonas gravitaxis, primary screen, whole organism, Chlamydomonas reinhardtii, WT vs cilia-less mutant, absorbance, 96-well (AID 463189;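 active = inhibition at or above 50% relative to wild type and mutant plate controls; inactive = inhibition below 50%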;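 note: 0% = wild type cc124 cells in DMSO and 100% = ciliumless bld1 mutant cells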); details: OD600 absorbance, 2 days, at 10 µM, stronger effect = higher value
[10] = measured here: cell density z-score
[11] = measured here: nuclear c-Myc green intensity z-score
[12] = measured here: nuclear pErk red intensity z-score, stronger effect = higher value

Dual specificity protein phosphatase 6 (Homo sapiens), sequence (Q16828 whole entry, looked up): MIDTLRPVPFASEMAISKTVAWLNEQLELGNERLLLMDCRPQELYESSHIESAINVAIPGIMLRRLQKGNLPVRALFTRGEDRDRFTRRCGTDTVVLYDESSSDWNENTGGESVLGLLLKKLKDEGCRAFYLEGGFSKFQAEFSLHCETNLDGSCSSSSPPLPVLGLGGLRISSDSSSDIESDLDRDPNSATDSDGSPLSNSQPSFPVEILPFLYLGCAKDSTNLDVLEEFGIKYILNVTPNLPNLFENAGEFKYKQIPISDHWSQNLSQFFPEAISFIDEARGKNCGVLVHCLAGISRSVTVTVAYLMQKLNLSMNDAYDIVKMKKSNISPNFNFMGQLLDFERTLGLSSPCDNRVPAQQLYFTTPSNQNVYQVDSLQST
Voltage-gated potassium channel subunit beta-2 (Rattus norvegicus), sequence (P62483 whole entry, looked up): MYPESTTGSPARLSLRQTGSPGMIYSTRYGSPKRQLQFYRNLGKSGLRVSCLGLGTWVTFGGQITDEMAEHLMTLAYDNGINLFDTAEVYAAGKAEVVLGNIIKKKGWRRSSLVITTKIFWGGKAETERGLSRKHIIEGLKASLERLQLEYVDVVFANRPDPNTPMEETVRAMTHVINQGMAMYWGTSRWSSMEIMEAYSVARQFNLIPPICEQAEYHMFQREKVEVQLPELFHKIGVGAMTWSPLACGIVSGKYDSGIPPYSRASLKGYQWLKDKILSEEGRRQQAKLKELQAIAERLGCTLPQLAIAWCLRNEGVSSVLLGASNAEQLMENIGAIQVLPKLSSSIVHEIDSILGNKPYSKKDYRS
Muscarinic acetylcholine receptor M4 (Homo sapiens), sequence (P08173 whole entry, looked up): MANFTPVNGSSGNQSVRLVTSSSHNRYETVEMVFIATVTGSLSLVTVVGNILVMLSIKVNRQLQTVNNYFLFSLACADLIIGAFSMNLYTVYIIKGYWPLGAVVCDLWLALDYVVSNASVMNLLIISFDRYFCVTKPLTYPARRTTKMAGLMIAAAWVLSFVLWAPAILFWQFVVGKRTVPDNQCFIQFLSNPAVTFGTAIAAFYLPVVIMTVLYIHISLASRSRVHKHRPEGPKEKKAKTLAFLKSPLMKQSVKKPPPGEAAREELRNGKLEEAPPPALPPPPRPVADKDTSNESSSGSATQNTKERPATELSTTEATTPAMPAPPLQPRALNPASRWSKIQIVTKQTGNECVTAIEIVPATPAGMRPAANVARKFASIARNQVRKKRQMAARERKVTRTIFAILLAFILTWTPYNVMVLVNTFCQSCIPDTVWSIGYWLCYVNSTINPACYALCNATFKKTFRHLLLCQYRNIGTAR

| Structure (SMILES) | cell count [1] | inhibition [1] | inhibition [2] | nuclei count [2] | z-score [3, 10] | z-score [3, 11] | z-score [3, 12] | inhibition [4] | fluorescence slope [5] | NADPH fluorescence slope [6] | fluorescence slope [7] | outcome [8] | inhibition [9] |
| --- | --- | --- | --- | --- | --- | --- | --- | --- | --- | --- | --- | --- | --- |
| CCNC(=O)c1cc2c(=O)n3cccc(C)c3nc2n(CCc2ccccc2)c1=N | 643 | 8.2% (inactive) | -7.9% (inactive) | 106% | -0.692 | 0.0237 | -0.676 | 14.7% (inactive) | -0.0428 (inactive) | -1.8e-05 (inactive) | 0.00034 (inactive) | active; no signal in intestine only | 70.9% (active) |
| CCOC(=O)c1[nH]c2ccccc2c1N=CN(CC)CC | 684 | 0.2% (inactive) | -230% (inactive) | 160% | -0.555 | 0.832 | 0.765 | 1.9e-07% (inactive) | -0.472 (inactive) | -5.6e-05 (inactive) | 0.00609 (inactive) | inactive | -14.4% (inactive) |
| CCOc1ccc(C2=Nn3c(nnc3-c3ccccc3OC)SC2)cc1 | 409 | 35.7% (active) | -453% (inactive) | 82.2% | -1.24 | 0.121 | -0.702 | 4.25% (inactive) | -0.472 (inactive) | -1.9e-05 (inactive) | 0.00485 (inactive) | inactive | -11.5% (inactive) |
| Cn1c(NCCCO)nc2c1c(=O)n(Cc1ccccc1F)c(=O)n2C | 691 | -14.5% (inactive) | -160% (inactive) | 167% | -0.594 | -1.48 | 0.588 | 1.9e-07% (inactive) | -0.512 (inactive) | -3.1e-05 (inactive) | 0.00567 (inactive) | inactive | 7.04% (inactive) |
| C=CCN(C(=O)CCC(=O)O)C1CC(=O)N(c2ccc(OC)cc2)C1=O (stereo unspecified) | 549 | 0.4% (inactive) | 17.4% (inactive) | 97.5% | 1.91 | 0.0386 | -1.01 | 14.7% (inactive) | -0.482 (inactive) | -3.4e-05 (inactive) | 0.005 (inactive) | inactive | -19.1% (inactive) |
| COC(=O)c1[nH]c(C)c(/C(O)=C2\C(=O)C(=O)N(CCN3CCOCC3)C2c2ccccc2OC)c1C (stereo unspecified) | 610 | -6% (inactive) | -13.3% (inactive) | 168% | -1.87 | 0.251 | -0.629 | -7.28% (inactive) | -0.491 (inactive) | -0.000142 (inactive) | 0.00635 (inactive) | inactive | 5.11% (inactive) |
| CCSc1nnc(NC(=O)C(C)(C(F)(F)F)C(F)(F)F)s1 | 664 | -10.9% (inactive) | -107% (inactive) | 183% | -1.16 | 0.962 | -1.02 | 1.9e-07% (inactive) | -0.49 (inactive) | -6.3e-05 (inactive) | 0.00486 (inactive) | inactive | 2.14% (inactive) |
| Cn1ncc(N=Cc2c(O)ccc3ccccc23)c1C(=O)N1CCOCC1 | 713 | -2.5% (inactive) | -43.6% (inactive) | 175% | 0.977 | 0.19 | 0.26 | 3.97% (inactive) | -0.482 (inactive) | -9.8e-05 (inactive) | 0.00513 (inactive) | inactive | 11.5% (inactive) |
| CC(C)NCc1c(O)c(Br)cc2oc3c(c12)CCCC3 | 533 | 9.9% (inactive) | -3.5% (inactive) | 99.8% | 0.0675 | -0.158 | -0.115 | -7.67% (inactive) | -0.517 (inactive) | -1.1e-05 (inactive) | 0.00361 (inactive) | inactive | 53.2% (active) |
| CCN(CC)C(=O)C1CCN(c2ncnc3c2cnn3-c2ccc(C)cc2C)CC1 | 622 | -8.2% (inactive) | -52.3% (inactive) | 178% | 1.38 | -1.28 | 0.399 | 11.4% (inactive) | -0.416 (inactive) | -4.9e-05 (inactive) | 0.00727 (inactive) | inactive | 27.9% (inactive) |
| c1ccc2c(N3CCCCC3)nc(N3CCCCC3)nc2c1 | 497 | -2.8% (inactive) | 20.7% (inactive) | 159% | -1.53 | 0.598 | 1.04 | 1.9e-07% (inactive) | -0.388 (inactive) | -3.5e-05 (inactive) | 0.00468 (inactive) | inactive | 4.68% (inactive) |
| CCc1nc(NCCN2CCOCC2)c(C#N)c2c1CCCC2 | 358 | -2.8% (inactive) | -19.6% (inactive) | 79.7% | -0.865 | 0.944 | 0.38 | 11.4% (inactive) | -0.595 (inactive) | 4.1e-06 (inactive) | 0.00436 (inactive) | inactive | 30.2% (inactive) |
| Cn1c(=O)c2c(nc(NCc3ccco3)n2Cc2ccc(Cl)cc2Cl)n(C)c1=O | 644 | 3.3% (inactive) | -21.8% (inactive) | 104% | -0.0402 | -0.421 | 0.466 | 12.8% (inactive) | -0.405 (inactive) | -1.9e-05 (inactive) | 0.00546 (inactive) | inactive | -11.8% (inactive) |
| COc1cc(C)nc(Nc2nc(C)c(C(C)=O)s2)n1 | 393 | 0% (inactive) | -89% (inactive) | 125% | 1.97 | -1.71 | -0.786 | 43.2% (inactive) | -0.456 (inactive) | -8.3e-05 (inactive) | 0.00495 (inactive) | inactive | 46.4% (inactive) |
| CC(=O)NCC(=O)OCN1C(=O)c2ccccc2C1=O | 520 | -8.8% (inactive) | -105% (inactive) | 154% | 0.466 | -1.64 | -0.405 | 15.9% (inactive) | -0.376 (inactive) | 7.5e-06 (inactive) | 0.00573 (inactive) | inactive | 20% (inactive) |
| Nc1nnnn1/N=C/c1cccc(Oc2ccccc2)c1 | 539 | -12.1% (inactive) | 65.8% (inactive) | 88.7% | 1.62 | -1.31 | -1.66 | 21% (inactive) | -0.523 (inactive) | -1.8e-05 (inactive) | 0.00678 (inactive) | inactive | 13.4% (inactive) |
| COc1cccc(CNc2ncc(Br)cc2Br)c1O | 474 | -5.4% (inactive) | -263% (inactive) | 170% | -1.34 | 0.935 | 2.04 | -5.62% (inactive) | -0.439 (inactive) | -4.8e-05 (inactive) | 0.0052 (inactive) | inactive | 5.51% (inactive) |
| Cc1nnc(N2CCOCC2)c2ccccc12 | 590 | -0.6% (inactive) | -63.6% (inactive) | 148% | 0.561 | 0.102 | -1.27 | 1.63% (inactive) | -0.472 (inactive) | -0.000134 (inactive) | 0.00562 (inactive) | inactive | 14.9% (inactive) |
| O=C(c1ccc2c3c(cccc13)C(=O)N(O)C2=O)N1CCCCC1 | 583 | -6.7% (inactive) | 65.6% (active) | 92.9% | 1.73 | -0.867 | -1.15 | 35.1% (inactive) | -0.426 (inactive) | -3.2e-05 (inactive) | 0.00526 (inactive) | inactive | 35.8% (inactive) |
| C(=N\n1cnnc1)/c1ccccn1 | 607 | 3.2% (inactive) | -109% (inactive) | 127% | 0.675 | 3.12 | -0.143 | 9.42% (inactive) | -0.442 (inactive) | -0.000114 (inactive) | 0.00562 (inactive) | inactive | 16.5% (inactive) |
| CCOC(=O)/C=c1\s/c(=C(\C#N)C(=O)OCC)n(-c2ccccc2)c1=O | 653 | -4.6% (inactive) | -12% (inactive) | 151% | -0.465 | -0.678 | -0.157 | 1.42% (inactive) | -0.359 (inactive) | -6.6e-07 (inactive) | 0.00573 (inactive) | inactive | -7.74% (inactive) |
| COc1ccc(OC)c(C2/C(=C(\O)c3ccc(OC)c(Cl)c3)C(=O)C(=O)N2CCN(C)C)c1 (stereo unspecified) | 680 | -6.8% (inactive) | -97.8% (inactive) | 173% | -0.468 | -0.414 | -1.65 | -2.91% (inactive) | -0.449 (inactive) | -3.7e-05 (inactive) | 0.00525 (inactive) | inactive | 14% (inactive) |
| c1ccc2c(c1)[nH]c1c(N3CCN(C4CCCCC4)CC3)ncnc12 | 601 | -21% (inactive) | -59.2% (inactive) | 172% | 0.663 | -1.44 | -1.01 | 27.4% (inactive) | -0.169 (inactive) | -1.6e-05 (inactive) | 0.00557 (inactive) | inactive | 18.4% (inactive) |
| COc1ccc2nc(SCC(=O)O)nc(C)c2c1 | 472 | -2.5% (inactive) | -119% (inactive) | 167% | -1.34 | -1.35 | 0.21 | -2.29% (inactive) | -0.447 (inactive) | -4.9e-05 (inactive) | 0.00491 (inactive) | inactive | 25.2% (inactive) |
| CCOC(=O)CSc1nnc2n(Cc3ccccc3)c(=O)c3c4c(sc3n12)CCC4 | 364 | 0.8% (inactive) | 49.8% (inactive) | 168% | -0.465 | -0.253 | 1.89 | 13.4% (inactive) | -0.428 (inactive) | -0.000132 (inactive) | 0.00471 (inactive) | active; weak signal in gallbladder and intestine | 0.799% (inactive) |
| COC(=O)CC1=C(C(=O)OC)C(c2cccc(OCC(N)=O)c2)C(C#N)=C(N)O1 (stereo unspecified) | 723 | -1% (inactive) | -67.7% (inactive) | 186% | -1.4 | 0.109 | 1.84 | 27.5% (inactive) | -0.432 (inactive) | -7e-05 (inactive) | 0.00612 (inactive) | inactive | 12% (inactive) |
| C=CCOc1nc2c(c(=O)n(Cc3ccc(Cl)cc3)c(=O)n2C)n1C | 534 | -5.1% (inactive) | 22.1% (inactive) | 170% | -0.487 | 1.21 | 0.796 | -9.91% (inactive) | -0.414 (inactive) | -5.4e-05 (inactive) | 0.00453 (inactive) | inactive | -3.62% (inactive) |
